From article PMC7125971 (European Journal of Medicinal Chemistry, 2015)
Entries after “also recorded” stand apart in the source; their conditions may differ.

What was measured:
[1] = tested on: all tested malignant cell lines; assay: Cytostatic activity on the whole panel of malignant cell lines; assay type: cell-based
In short: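 Malignant lines HeLa, SW620, MiaPaCa-2, HepG2 and CFPAC-1 grown as monolayers in DMEM with 10% FBS at 37 °C, 5% CO2. Plated at 5000 cells/well and exposed 72 h to five 10-fold dilutions (0.01–100 μM), with DMSO ≤0.1%. Growth read by MTT and converted to percentage growth by NIH formulas. Quadruplicate points in three experiments; ANOVA with Tukey post-hoc test.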

Para-influenza-3 virus = assay: organism not typed; assay type: cell-based; settings: Vero, read-out: EC50 Para-influenza-3 virus
Reovirus-1 = assay: organism not typed; assay type: cell-based; settings: Vero, read-out: EC50 Reovirus-1
[2] = tested on: 3T3 cells (embryonal murine fibroblasts); assay: Cytotoxic effects on embryonal murine fibroblasts 3T3; assay type: cell-based, mouse
In short: (§1)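 Cells grown as monolayers in DMEM with 10% FBS, 2 mM L-glutamine, 100 U/ml penicillin and 100 μg/ml streptomycin at 37 °C, 5% CO2. 5000 cells/well seeded on day 0. Compound added in five 10-fold dilutions (0.01–100 μM); final DMSO ≤0.1%. Cells incubated 72 h, then MTT; absorbance converted to percentage growth vs same-plate untreated controls. Quadruplicate points in three experiments; ANOVA with Tukey post-hoc test.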

[3] = tested on: HeLa cells (cervical carcinoma); assay: Antiproliferative assay; assay type: cell-based, human
In short: as §1

[4] = tested on: human embryonic lung cells (HEL); assay: Cytostatic activity; assay type: cell-based
In short: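 HEL cells seeded at 5 × 10^3 cells/well and allowed to proliferate 24 h. Medium with varying compound concentrations then added, and cells incubated 3 days at 37 °C. Cell number counted by Coulter counter. CC50 (50% reduction in proliferation vs untreated controls) read from plots of cell number (% of control) against concentration.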

[5] = tested on: Crandell-Rees feline kidney cells (CRFK)
[6] = tested on: Madin Darby canine kidney (MDCK) cells
[7] = tested on: human cytomegalovirus (HCMV); assay: Anti-HCMV activity in HEL cells, strain not told apart in the statement; assay type: cell-based; settings: compared to compound 3
[8] = tested on: African green monkey kidney epithelial cells (Vero); settings: alteration of normal cell morphology, listed as C00010
Punta Toro virus = assay: microbe, parasite or virus in culture; assay type: cell-based; settings: Vero, read-out: EC50 Punta Toro virus

| Compound | cytostatic activity on the malignant cell line panel (in words) [1] | EC50 (Reovirus-1) [µM] | cytotoxic effects on 3T3 cells (in words) [2] | other results |
| --- | --- | --- | --- | --- |
| O=C1O/C(=C\Cn2cc(I)c3c(Cl)ncnc32)C(OCc2ccccc2)=C1OCc1ccccc1 [Compound 10, 3,4-di-O-benzyl-5-(9-(6-chloro-7-iodo-7H-pyrrolo[2,3-d]pyrimidine-9-yl)ethylidene)furan-2(5H)-one] | no marked cytostatic nor antiviral activities |  |  |  |
| Nc1ncnc2c1ncn2C[C@H](O)CO [(S)-DHPA, (S)-9-(2,3-dihydroxypropyl)adenine, reference compound] |  | > 250 |  | EC50 (Para-influenza-3 virus): > 250 µM |
| O=C1O/C(=C\Cn2cnc3c(Cl)c(F)nc(F)c32)C(OCc2ccccc2)=C1OCc1ccccc1 [Compound 3, 3,4-di-O-benzyl-5-(7-(3-chloro-2,6-difluoro-1H-imidazo[4,5-c]pyridine-7-yl)ethylidene)furan-2(5H)-one] |  | > 20 | did not show any cytostatic effects | EC50 (Para-influenza-3 virus): > 20 µM; activity / cytostatic effects on HeLa cells (in words) [3]: did not show any cytostatic effects; cytotoxic effects on HEL cells (in words) [4]: without cytotoxic effects; also recorded: did not show any cytostatic effects; cytostatic effects on CRFK cells (in words) [5]: did not show any cytostatic effects; cytostatic effects on MDCK cells (in words) [6]: did not show any cytostatic effects |
| O=C1O/C(=C\Cn2cnc3c(Cl)c(F)nc(F)c32)C(O)=C1O [Compound 8, 5-(2-(7-chloro-4,6-difluoro-3H-imidazo[4,5-c]pyridine-3-yl)ethylidene)-3,4-dihydroxyfuran-2(5H)-one] |  |  |  | anti-HCMV activity (in words) [7]: loss of anti-HCMV activity |
| O=C1O/C(=C\Cn2cnc3cc[nH]c3c2=O)C(OCc2ccccc2)=C1OCc1ccccc1 [Compound 14, 3,4-di-O-benzyl-5-(1-(3H-pyrrolo[3,2-d]pyrimidine-4(5H)-one-1-yl)ethylidene)furan-2(5H)-one] |  |  | without cytotoxic effects |  |
| O=C1O/C(=C\Cn2cnc3cncc(Br)c32)C(OCc2ccccc2)=C1OCc1ccccc1 [Compound 1, 3,4-di-O-benzyl-5-(9-(3-bromo-1H-imidazo[4,5-c]pyridine-9-yl)ethylidene)furan-2(5H)-one] | weak and nonselective antiproliferative activity |  | low cytotoxic effects; also recorded: moderate or low cytotoxic effects | activity / cytostatic effects on HeLa cells (in words) [3]: moderate activity |
| O=C1NC(O)(CCn2cnc3cncc(Br)c32)C(OCc2ccccc2)=C1OCc1ccccc1 (centres unmarked) [Compound 6, 3,4-di-O-benzyl-5-(9-(3-bromo-1H-imidazo[4,5-c]pyridine-9-yl)ethyl)-5-hydroxy-1H-pyrrolo-2(5H)-one] | weak and nonselective antiproliferative activity |  | moderate or low cytotoxic effects |  |
| O=C1O/C(=C\Cn2cnc3c(F)nc(F)c(Cl)c32)C(OCc2ccccc2)=C1OCc1ccccc1 [Compound 2, 3,4-di-O-benzyl-5-(9-(3-chloro-2,6-difluoro-1H-imidazo[4,5-c]pyridine-9-yl)ethylidene)furan-2(5H)-one] |  | > 20 |  | EC50 (Para-influenza-3 virus): > 20 µM; activity / cytostatic effects on HeLa cells (in words) [3]: no cytostatic effects; MCC [8]: ≥20 µM |
| NC(=O)c1ncn([C@@H]2O[C@H](CO)[C@@H](O)[C@H]2O)n1 [Ribavirin, reference compound] |  | > 250 |  | EC50 (Punta Toro virus): 150 ± 141 µM |
| Nc1nc(F)c(Cl)c2c1ncn2CCC1(O)NC(=O)C(OCc2ccccc2)=C1OCc1ccccc1 (centres unmarked) [Compound 7, 5-(9-(6-amino-3-chloro-2-fluoro-1H-imidazo[4,5-c]pyridine-9-yl)ethyl)-3,4-di-O-benzyl-5-hydroxy-1H-pyrrolo-2(5H)-one] |  |  |  | anti-HCMV activity (in words) [7]: lost anti-HCMV activity; also recorded: loss of anti-HCMV activity |
| O=C1NC(O)(/C=C\n2cc(I)c3c(Cl)ncnc32)C(OCc2ccccc2)=C1OCc1ccccc1 (centres unmarked) [Compound 12, 3,4-di-O-benzyl-5-(9-(6-chloro-7-iodo-7H-pyrrolo[2,3-d]pyrimidine-9-yl)-vinyl)-5-hydroxy-1H-pyrrolo-2(5H)-one] | weak and nonselective antiproliferative activity; also recorded: no marked cytostatic nor antiviral activities |  | moderate or low cytotoxic effects |  |
